ROMK primary – modulators of human ROMK potassium channel. P48048. Tet-inducible ROMK, thallium flux fluorescence; actives lie on both sides. B-score at 10 µM. hit rate 2% among 130,000;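 active = signal ratio slope over the read window, or its plate-corrected B-score, at least 3 SD from the plate mean, either direction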;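 note: B-score of the F/F0 ratio slope over 7 to 12 s after thallium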
Target sequence (P48048 whole entry, looked up): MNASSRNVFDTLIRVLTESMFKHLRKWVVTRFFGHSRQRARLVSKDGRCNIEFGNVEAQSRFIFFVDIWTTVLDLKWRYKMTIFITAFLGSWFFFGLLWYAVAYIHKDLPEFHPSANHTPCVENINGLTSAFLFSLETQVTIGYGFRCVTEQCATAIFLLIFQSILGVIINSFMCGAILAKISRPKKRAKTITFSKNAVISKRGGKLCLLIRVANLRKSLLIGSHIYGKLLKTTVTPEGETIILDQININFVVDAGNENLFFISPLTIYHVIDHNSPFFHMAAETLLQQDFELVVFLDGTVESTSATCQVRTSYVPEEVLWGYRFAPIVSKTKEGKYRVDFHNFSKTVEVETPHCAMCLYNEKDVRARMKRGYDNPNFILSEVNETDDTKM
Cl transport mod – modulators of human KCC2 chloride dependent transport. KCC2 cells, thallium flux FluoZin-2 fluorescence. hit rate 2.2% among 190,000. Q9H2X9. B-score of Tl+ flux slope (higher = more flux/activation; lower = inhibition) at 10 µM;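 active = thallium flux slope and its plate-corrected score both differing from the plate sample mean at a set confidence after two filtering rounds, in either direction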;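 note: slope of fluorescence scaled to starting intensity during 10 to 20 s after thallium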
b-catenin transl – modulators of beta-catenin nuclear translocation; AID 1665; HeLa beta-catenin nuclear translocation, immunofluorescence imaging; nuclear translocation activity, % at 5 µM; hit rate 0.3% among 190,000;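 active = nuclear translocation activity above 50% at 5 µM, with a well cell count of 50 or more; inconclusive = wells under 50 cells across six images, flagged as toxic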;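 note: per-cell ratio of nuclear to cytoplasmic median beta-catenin stain intensity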
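assay system = human HeLa cells, endogenous beta-catenin | times = compound treatment 24 h, 37°C, 5% CO2 | detection = Anti-beta-catenin immunofluorescence on PFA-fixed, Triton-permeabilized cells, DAPI nuclei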
DTT redox prof – compounds producing H2O2 with reducing agent – biochemical, NIH compound library profiling, artefact control for MLSCN library redox annotation, primary screen; DTT-dependent redox cycling H2O2, phenol red/HRP absorbance; 100% = 100 µM peroxide control, 0% = buffer; AID 878; hit rate 0.03% among 200,000; activation, % at 10 µM;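 active = activation of at least 50% relative to the plate's high and low controls in the primary single-dose screen; inactive = activation below 50%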;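 note: compound incubated with DTT at 0.8 mM final as the reducing agent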
MT stabilizer – microtubule stabilization, imaging screen; HeLa tubulin immunostaining HCS, 24 h; share of cells brighter than vehicle mean+2SD; % tubulin-high responders, % at 10 µM; hit rate 0.83% among 200,000; AID 2205;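 active = plate Z-score above 3 for both tubulin-high and condensed-nucleus cell shares, with cell loss under 80%, at 10 µM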;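 note: anti alpha tubulin signal scored within the nucleus-defined area of each cell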
KCC2 secondary – confirmation of human KCC2 transport modulators. shares compounds with Cl transport mod. HEK293-KCC2, thallium flux, FluoZin2 fluorescence; hits give high values. normalised thallium flux (F/F0 slope) at 10 µM. hit rate 15% among 3,700. AID 1713;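 active = thallium flux slope above the same plate's solvent-only control mean plus 3 SD; inconclusive = the two replicate wells disagree; inactive = no significant difference from solvent-only control wells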
KCC2 bumet counter – thallium flux persisting under bumetanide in KCC2 cells, counter-screen secondary assay | shares compounds with Cl transport mod | normalized thallium flux at 10 µM | AID 1714 | hit rate 49% among 3,700 | HEK293-KCC2 + bumetanide/ouabain, thallium flux FluoZin2; hits give high values;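 active = thallium entry rate above the same plate's blocked-transporter control wells by more than 3 SD; inconclusive = the two repeat wells disagree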;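 note: raw slope of fluorescence over initial fluorescence between 10 and 20 s after thallium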
KCC2 secondary2 – confirmation of human KCC2 transport modulators; shares compounds with Cl transport mod; HEK293-KCC2, thallium flux FluoZin2 fluorescence; actives lie on both sides; F/F0 rise rate, 10–20 s post-thallium; normalized thallium flux at 10 µM; hit rate 23% among 3,700; AID 1715;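 active = thallium flux slope more than 3 SD above or below the plate's solvent-only control mean, mostly below; inconclusive = the two repeat wells disagreed; inactive = no significant shift from solvent-only controls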
HEK293 Tl flux – parental HEK flux effect, counter-screen; shares compounds with Cl transport mod; HEK293 parental cells, thallium flux FluoZin2, ouabain; baseline-ratio fluorescence slope, 10–20 s after thallium; thallium flux rate (normalised fluorescence) at 10 µM; hit rate 46% among 3,700; AID 1716;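 active = thallium flux rate significantly above the same plate's solvent-only control wells, beyond their mean plus 3 SD; inconclusive = the two replicate wells gave conflicting results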
KCC2 retest ouab – modulates human KCC2 on retest with ouabain. shares compounds with Cl transport mod. HEK293-KCC2, thallium flux FluoZin2 fluorescence; bidirectional: low = inhibitor, high = activator. raw Tl+ flux slope (below DMSO = inhibition, above = activation) at 10 µM. hit rate 48% among 3,700;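 active = thallium flux slope beyond 3 SD from same-plate DMSO control mean in most replicates, usually higher, sometimes lower; inconclusive = repeat tests gave conflicting results; inactive = no significant difference from controls in most replicates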;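 note: slope of initial-normalized fluorescence between seconds 10 and 20 after thallium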
HEK counter2 – parental HEK flux effect, counter-screen 2. shares compounds with Cl transport mod. HEK293 parental, thallium flux FluoZin-2 fluorescence slope. thallium flux slope at 10 µM. hit rate 33% among 3,700;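 active = thallium flux slope above the same plate's solvent-control mean plus 3 SD in both duplicate wells; inconclusive = duplicate wells that disagreed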;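 note: run without ouabain in cells lacking the KCC2 cotransporter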
Hits are given with their value; i = inactive; ? = inconclusive; nt = no result given. An excerpt weighted towards active compounds, which were near 3.7% of everything screened.

SMILES	ROMK primary	Cl transport mod	b-catenin transl	DTT redox prof	MT stabilizer	KCC2 secondary	KCC2 bumet counter	KCC2 secondary2	HEK293 Tl flux	KCC2 retest ouab	HEK counter2
Cc1ccc2cc(CN(CC3CCCO3)C(=S)Nc3ccccc3)c(=O)[nH]c2c1C (stereo not drawn)	i	i	i	i	i	nt	nt	nt	nt	nt	nt
Fc1ccc(-c2nn3c(C4COc5ccccc5O4)nnc3s2)cc1 (stereo not drawn)	nt	-4.5	i	i	i	i	i	i	i	i	i
O=C(Cc1ccc(F)cc1)Oc1ccc(C(=S)N2CCCC2)cc1	i	-4.1	i	i	i	?	?	0.022	?	0.013	i
Cc1ccc(-n2cc(CN3CCC(CO)(Cc4cccc(C(F)(F)F)c4)CC3)cn2)cc1	i	i	i	i	i	nt	nt	nt	nt	nt	nt
Cc1ccc(C)c(N(C)C(=O)COc2cc(=O)n(C)c3ccccc23)c1	nt	-4.1	nt	i	i	i	i	i	i	i	i
Cc1ccc(NC(=O)CN2CCN(S(=O)(=O)c3cccs3)CC2)cc1S(=O)(=O)N(C)C	i	i	i	i	i	nt	nt	nt	nt	nt	nt
COc1ccc(C(CCN)Cc2ccccc2)cc1 (stereo not drawn)	i	i	i	i	i	nt	nt	nt	nt	nt	nt
O=C1CNC(=S)N1c1nc2ccccc2s1	i	5.3	i	nt	nt	i	0.01	i	0.011	i	0.012
Cc1ccc(-c2csc(NC(=O)C[n+]3cc(-c4ccc(C)cc4)n4c3CCC4)n2)cc1	nt	i	i	nt	nt	nt	nt	nt	nt	nt	nt
NS(=O)(=O)c1ccc(NC(=O)NC2CCCCC2)cc1	nt	3.2	i	i	i	i	i	i	i	i	i
Cc1cc(C(=O)N/N=C2\CCCC(=O)C2)c(C)n1-c1ccccc1	nt	i	i	i	i	nt	nt	nt	nt	nt	nt
CC(C)Cc1csc(NC(=O)c2ccc(Cl)cc2)c1C(=O)O	nt	5.16	i	i	i	i	0.0319	i	0.0179	?	?
CCn1ncc(Br)c1C(=O)Nc1ccc(C(=O)OC(C)C)cc1	i	5.3	i	i	i	i	i	i	i	i	i
Cc1cc(NC(=S)NC(=O)c2ccco2)c2ccccc2n1	i	29	i	i	i	?	0.084	0.066	0.056	0.071	0.058
COc1ccc(CCNc2oc(COc3ccccc3F)nc2C#N)cc1	i	nt	i	i	i	i	0.00341	i	0.00534	0.0173	i
O=C(/C=C/c1ccccc1)Nc1nnc(-c2ccco2)o1	i	2.79	i	i	i	i	0.00833	i	?	i	i
CN(C)CC(O)COc1cccc(OCC(O)CN(C)C)c1 (stereo not drawn)	i	nt	i	i	i	i	i	i	i	i	i
NC1=NC(c2ccc(F)cc2)n2c(nc3ccccc32)N1 (stereo not drawn)	i	i	i	i	i	nt	nt	nt	nt	nt	nt
Cc1[nH]n(-c2ccccc2)c(=O)c1/C=N/N(C)c1ccccc1	nt	22	i	i	i	i	0.05	0.045	0.032	0.044	0.035
N#Cc1c(-c2ccccc2)nc(SCc2nc(N)nc(N3CCCCC3)n2)[nH]c1=O	nt	-2.75	nt	i	i	?	i	0.0248	0.00588	0.0124	?
N#CC1=C(S)N=C(N)C(c2nc(-c3ccccc3)cs2)C12CCCCC2 (stereo not drawn)	i	-3.9	i	i	i	i	i	0.022	i	0.016	i
CCc1ccc(Nc2nnc(SCC(=O)NCCN3C(=O)CSC3=O)s2)cc1	i	-3.67	i	i	i	i	i	i	i	?	i
COc1ccc(C(=O)Nc2nnc(-c3ccccc3)o2)cc1OC	i	nt	i	i	i	nt	nt	nt	nt	nt	nt
O=C(Nc1ccccc1Cl)c1ccc(Cl)cc1Cl	i	i	i	i	i	nt	nt	nt	nt	nt	nt
COc1ccc(-n2c(C)nc3cc(C(=O)NCCN4CCOCC4)ccc32)cc1	i	-6.35	nt	i	i	i	i	i	i	i	i
SMILES	ROMK primary	Cl transport mod	b-catenin transl	DTT redox prof	MT stabilizer	KCC2 secondary	KCC2 bumet counter	KCC2 secondary2	HEK293 Tl flux	KCC2 retest ouab	HEK counter2
CCOC(=O)N1CCN(C(=S)Nc2cc(S(=O)(=O)N3CCOCC3)ccc2Cl)CC1	i	i	i	i	i	nt	nt	nt	nt	nt	nt
Cc1[nH]n(-c2ccc(Cl)cc2)c(=O)c1C(=O)c1ccccc1	i	8.1	i	i	i	i	0.02	i	0.016	0.027	0.019
COC(=O)c1ccccc1NC(=S)NC(NC(=O)COc1ccccc1)C(Cl)(Cl)Cl (stereo not drawn)	nt	nt	i	i	i	i	?	i	?	0.025	i
N#Cc1nc(COc2ccccc2F)oc1NCc1ccc(F)cc1	nt	nt	i	i	i	i	i	?	i	?	i
Cc1ccc(NC(=O)Cc2ccc(F)cc2)cc1	i	2.6	i	i	i	i	i	i	i	i	i
COc1ccc(CNC(=S)N/N=C(/C)c2ccccc2)cc1	i	5.7	i	nt	nt	i	0.023	i	0.014	?	0.016
CN(C)c1cc(-c2ccc(Cl)cc2Cl)oc(=O)c1Cl	nt	i	i	nt	nt	nt	nt	nt	nt	nt	nt
Cc1nnc(SC(C)C(=O)NC2CCCc3ccccc32)n1-c1ccccc1 (stereo not drawn)	nt	i	i	i	i	nt	nt	nt	nt	nt	nt
Fc1ccc(NC(=S)Nc2nccs2)cc1	i	77	i	i	i	0.03	0.064	?	0.1	0.083	0.026
Cc1cccc(Cc2cnc(N3C(=N)SC(C)C3=O)s2)c1 (stereo not drawn)	i	6	i	i	i	0.017	0.068	i	0.029	0.04	0.014
Cc1ccc(C)c(/C=N/NC(=S)NCCc2ccccc2)c1	nt	i	nt	i	i	nt	nt	nt	nt	nt	nt
COc1ccc(N2CCN(Cc3nc4ccsc4c(=O)[nH]3)CC2)cc1	i	i	i	i	i	nt	nt	nt	nt	nt	nt
N#C/C(=C\c1ccc(O)c(O)c1)C(=O)NCCCc1ccccc1	nt	i	i	i	i	i	i	i	i	?	i
CCCCCC1CC(=O)C=C(C)C1C(=O)OC (stereo not drawn)	nt	i	i	nt	nt	nt	nt	nt	nt	nt	nt
O=C(NC(=S)Nc1cccc2ncccc12)c1ccco1	i	13	i	i	i	?	0.032	?	0.021	0.028	0.023

Screens deposited in PubChem by several laboratories.
